According to ChEMBL document CHEMBL4342523, “Discovery and Development of S6821 and S7958 as Potent TAS2R8 Antagonists” (J Med Chem, 2020):
Activity calls are given as the source filed them. The rule behind the calls is not given here.

Legend:
[1] = molecular target: Taste receptor type 2 member 31 (Homo sapiens) (UniProt P59538); experiment: Antagonist activity at recombinant human TAS2R31 transiently expressed in HEK293T co-expressing Galpha16gust44 assessed as inhibition of aristolochic acid-induced intracellular calcium level by measuring remaining activity at 25 uM by fluo-4AM dye based FLIPR assay relative to control; assay type: functional, cell-based
Sequence of Taste receptor type 2 member 31 (Homo sapiens) (P59538 whole entry): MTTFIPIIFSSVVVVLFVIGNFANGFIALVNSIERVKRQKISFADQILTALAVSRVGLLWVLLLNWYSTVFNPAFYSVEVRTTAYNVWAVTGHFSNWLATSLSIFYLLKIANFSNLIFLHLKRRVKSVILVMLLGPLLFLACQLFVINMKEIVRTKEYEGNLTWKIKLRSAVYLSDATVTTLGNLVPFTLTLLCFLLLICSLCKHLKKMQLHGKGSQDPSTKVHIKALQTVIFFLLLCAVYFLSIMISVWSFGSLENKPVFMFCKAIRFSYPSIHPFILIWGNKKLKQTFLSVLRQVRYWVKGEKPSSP

[2] = molecular target: T1, Taste receptor type 2 member 8 (Homo sapiens, UniProt Q9NYW2); experiment: Antagonist activity at recombinant human TAS2R8 stably expressed in cells co-expressing Galpha16gust44 assessed as inhibition of andrographolide-induced intracellular calcium level measured for 100 secs by fluo-4 dye based FLIPR assay; assay type: functional, cell-based
T1 sequence (Q9NYW2 whole entry): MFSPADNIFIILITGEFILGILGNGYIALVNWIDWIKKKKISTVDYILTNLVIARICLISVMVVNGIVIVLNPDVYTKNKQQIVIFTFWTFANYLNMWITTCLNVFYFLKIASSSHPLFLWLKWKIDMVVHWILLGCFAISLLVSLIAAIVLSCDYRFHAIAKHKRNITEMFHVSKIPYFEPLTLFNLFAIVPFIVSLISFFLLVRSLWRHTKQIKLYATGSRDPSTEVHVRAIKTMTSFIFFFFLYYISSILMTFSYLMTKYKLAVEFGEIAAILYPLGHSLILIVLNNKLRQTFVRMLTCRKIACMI
Outline: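 Recombinant cells stably expressing G16t44 chimera and TAS2R8 (clones isolated by limiting dilution), plated 24 h before assay; loaded with fluo-4 in PBS 60 min, washed, rested 15 min in dark at RT. Andrographolide agonist at its EC80, premixed with antagonist and added together; final DMSO 0.5%. Baseline read 10 s, then fluorescence followed 100 s on FLIPR.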

[3] = molecular target: Taste receptor type 2 member 5 (Homo sapiens) (UniProt Q9NYW4); experiment: Antagonist activity at recombinant human TAS2R5 transiently expressed in HEK293T co-expressing Galpha16gust44 assessed as inhibition of picoline-induced intracellular calcium level by measuring remaining activity at 25 uM by fluo-4AM dye based FLIPR assay relative to control; assay type: functional, cell-based
Sequence of Taste receptor type 2 member 5 (Homo sapiens) (Q9NYW4 whole entry): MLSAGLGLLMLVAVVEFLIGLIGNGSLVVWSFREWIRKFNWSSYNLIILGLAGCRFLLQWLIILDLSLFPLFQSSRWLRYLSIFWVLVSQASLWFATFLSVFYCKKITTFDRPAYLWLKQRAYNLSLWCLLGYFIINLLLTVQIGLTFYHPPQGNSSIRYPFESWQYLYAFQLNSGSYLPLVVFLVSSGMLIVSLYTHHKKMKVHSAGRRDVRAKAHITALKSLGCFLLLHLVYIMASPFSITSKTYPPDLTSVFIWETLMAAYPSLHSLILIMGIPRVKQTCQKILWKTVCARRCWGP

[4] = molecular target: Taste receptor type 2 member 4 (Homo sapiens) (UniProt Q9NYW5); experiment: Antagonist activity at recombinant human TAS2R4 transiently expressed in HEK293T co-expressing Galpha16gust44 assessed as inhibition of chloroquine-induced intracellular calcium level by measuring remaining activity at 25 uM by fluo-4AM dye based FLIPR assay relative to control; assay type: functional, cell-based
Sequence of Taste receptor type 2 member 4 (Homo sapiens) (Q9NYW5 whole entry): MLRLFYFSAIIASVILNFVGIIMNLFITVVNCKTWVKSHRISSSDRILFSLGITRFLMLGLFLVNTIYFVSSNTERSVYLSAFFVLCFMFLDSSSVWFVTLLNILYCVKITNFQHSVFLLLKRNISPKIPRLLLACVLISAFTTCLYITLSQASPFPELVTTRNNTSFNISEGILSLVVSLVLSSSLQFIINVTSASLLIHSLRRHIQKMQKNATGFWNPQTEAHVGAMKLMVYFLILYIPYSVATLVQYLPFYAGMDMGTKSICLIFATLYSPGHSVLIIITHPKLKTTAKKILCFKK

[5] = molecular target: Taste receptor type 2 member 30 (Homo sapiens) (UniProt P59541); experiment: Antagonist activity at recombinant human TAS2R30 transiently expressed in HEK293T co-expressing Galpha16gust44 assessed as inhibition of denatonium-induced intracellular calcium level by measuring remaining activity at 25 uM by fluo-4AM dye based FLIPR assay relative to control; assay type: functional, cell-based
Sequence of Taste receptor type 2 member 30 (Homo sapiens) (P59541 whole entry): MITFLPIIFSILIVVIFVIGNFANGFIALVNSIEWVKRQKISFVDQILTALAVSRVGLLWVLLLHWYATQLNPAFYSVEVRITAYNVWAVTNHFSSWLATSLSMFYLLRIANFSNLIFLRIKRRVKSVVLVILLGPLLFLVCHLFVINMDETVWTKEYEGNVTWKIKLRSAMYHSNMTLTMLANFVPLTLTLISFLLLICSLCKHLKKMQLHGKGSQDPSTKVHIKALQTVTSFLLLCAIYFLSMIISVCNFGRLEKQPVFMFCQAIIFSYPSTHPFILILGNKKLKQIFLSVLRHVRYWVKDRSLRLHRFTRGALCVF

[6] = Stability of the compound in pH 2.8 buffer assessed as parent compound remaining measured after 24 hrs at 100 degC; assay type: physicochemical; details: read-out: Stability
[7] = molecular target: T2, Taste receptor type 2 member 8 (Homo sapiens) (UniProt Q9NYW2); experiment: Reversible antagonist activity at recombinant human TAS2R8 assessed as recovery of suppression of andrographolide-induced intracellular calcium level at 1 uM preincubated for 60 secs followed by andrographolide addition measured after 5 mins washout period using Fura-2AM dye by cell-based fluorescent microscopic analysis; assay type: functional
T2 sequence (whole entry): T1 sequence (Q9NYW2 whole entry)
Outline: (§1)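 TAS2R8 stable cells grown overnight on Matrigel-coated coverslips, loaded with 3 μg/mL Fura-2AM 1 h at RT in HBSS; ratiometric imaging under continuous HBSS perfusion with 100 μM andrographolide. Inhibitor 1 μM applied 60 s before and during agonist; 5 min HBSS washout between applications; only cells with initial ΔF/F > 0.5 analysed; mean and per-cell peak responses, 136 cells, 3 experiments.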

[8] = molecular target: T2, Taste receptor type 2 member 8 (Homo sapiens); experiment: Antagonist activity at recombinant human TAS2R8 assessed as inhibition of andrographolide-induced intracellular calcium level at 1 uM preincubated for 60 secs followed by andrographolide addition using Fura-2AM dye by cell-based fluorescent microscopic analysis; assay type: functional; outline: as §1
[9] = Stability of the compound in pH 5 buffer assessed as parent compound remaining measured after 24 hrs at room temperature; assay type: physicochemical; details: read-out: Stability
Homo sapiens = experiment: In vivo agonist activity at TAS2R14 in human assessed as induction of intrinsic bitterness up to 150 uM in presence of low sodium buffer by 15-point bitterness scale based assay; assay type: functional, organism-based
Outline: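 Human sensory test: trained external panelists, no food or drink except water ≥1 h before; compound from ethanol stock, final ethanol 0.1% (matched in blanks), in low sodium phosphate buffer pH 7.1 (0.3 mM KCl, 0.5 mM Na2HPO4, 0.175 mM KH2PO4); bitterness rated on 1–15 scale, 15 panelists × 2 replicates, Tukey's test (α = 0.05).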

[10] = molecular target: Taste receptor type 2 member 14 (Homo sapiens, UniProt Q9NYV8); experiment: Agonist activity at TAS2R14 (unknown origin) by stably expressed cell-based assay
[11] = Stability of the compound in pH 5 buffer assessed as parent compound remaining measured after 24 hrs at 100 degC; assay type: physicochemical; details: read-out: Stability
[12] = molecular target: T3, Taste receptor type 2 member 14 (Homo sapiens) (UniProt Q9NYV8); experiment: Agonist activity at TAS2R14 (unknown origin) at 25 uM by transiently expressed cell-based assay
T3 sequence (whole entry): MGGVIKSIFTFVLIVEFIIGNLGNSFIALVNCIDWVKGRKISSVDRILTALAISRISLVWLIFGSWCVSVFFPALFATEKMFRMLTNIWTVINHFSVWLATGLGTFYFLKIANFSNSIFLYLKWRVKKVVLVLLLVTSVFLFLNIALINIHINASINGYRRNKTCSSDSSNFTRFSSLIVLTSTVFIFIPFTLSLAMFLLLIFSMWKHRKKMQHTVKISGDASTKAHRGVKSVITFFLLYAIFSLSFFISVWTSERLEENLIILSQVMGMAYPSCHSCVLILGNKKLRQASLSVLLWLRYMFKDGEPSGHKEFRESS

[13] = Stability of the compound in pH 6 buffer assessed as parent compound remaining measured after 60 mins at 124 degC; assay type: physicochemical; details: read-out: Stability
[14] = Stability of the compound in pH 9.3 buffer assessed as parent compound remaining measured after 24 hrs at room temperature; assay type: physicochemical; details: read-out: Stability
[15] = Maternal toxicity in po dosed Sprague-Dawley rat assessed as effect on embryo and fetal development administered via gavage during gestation period; assay type: ADME, organism-based; details: female, in vivo
[16] = Stability of the compound in pH 2.8 buffer assessed as parent compound remaining measured after 24 hrs at room temperature; assay type: physicochemical; details: read-out: Stability
[17] = molecular target: T4, Taste receptor type 2 member 1 (Homo sapiens) (UniProt Q9NYW7); experiment: Agonist activity at TAS2R1 (unknown origin) at 25 uM by transiently expressed cell-based assay
T4 sequence (whole entry): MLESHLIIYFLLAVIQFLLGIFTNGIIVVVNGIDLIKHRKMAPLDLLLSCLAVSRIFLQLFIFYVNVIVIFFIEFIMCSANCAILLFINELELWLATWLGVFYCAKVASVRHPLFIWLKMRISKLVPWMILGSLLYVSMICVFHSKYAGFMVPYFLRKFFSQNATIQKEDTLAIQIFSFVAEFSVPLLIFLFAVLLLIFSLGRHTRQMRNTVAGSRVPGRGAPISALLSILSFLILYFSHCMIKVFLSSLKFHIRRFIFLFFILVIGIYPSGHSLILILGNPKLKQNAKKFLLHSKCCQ

SMILES	Activity [1] [%]	IC50 [2] [nM]	Activity [3] [%]	Activity [4] [%]	Activity [5] [%]	remaining at 24 h [6] [%]	inhibition [7]	inhibition [8]	remaining at 24 h [9] [%]	Activity (Homo sapiens)	EC50 [10] [nM]	remaining at 24 h [11] [%]	Activity [12]	remaining at 1 h [13] [%]	remaining at 24 h [14] [%]	NOAEL [15] [mg/kg]	remaining at 24 h [16] [%]	Activity [17]
Cc1noc(C)c1Cn1cc(N2C(=O)N(Cc3cccc(O)c3)C(C)(C)C2=O)cn1	59	60	100	215	43	> 99												
Cc1noc(C)c1Cn1cc(N2C(=O)CN(Cc3cccc(O)c3)C2=O)cn1	92	20	103	117	112	> 99	Active	Active	> 99	inactive	40000	> 99	Active	> 99	20	1000	> 99	Active
